What all share (format): functional, cell-based
The subject of one test is HL-60. The test is described as follows: Antiproliferative activity against human HL60 cells assessed as inhibition of cell viability after 48 hrs by WST-1 assay. The following applies: HL-60, 48 h. In short, it runs like this: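 WST-1 assay. HL-60 cells were seeded at 1.0 × 10^4 per well in FBS-containing medium together with test agents and incubated 48 h. Absorbance read at 415 nm. Viability expressed as percent of untreated controls; IC50 reported.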
In general terms: Formazan colour is commonly taken as a measure of viable cells.

The next test concerns HCT-116. The test is described as follows: Antiproliferative activity against human HCT116 cells assessed as inhibition of cell viability after 48 hrs by MTT assay. The following applies: HCT-116, 48 h. In short, it runs like this:
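HCT-116 cells seeded at 2.0 × 10^3 per well and allowed to attach for 24 h at 37 °C, 5% CO2. Agents were added in FBS-containing medium for 48 h. MTT (5 mg/mL in PBS stock) was then added for 4 h, formazan dissolved in DMSO, and absorbance read at 570 nm. Viability expressed as percent of untreated controls; IC50 reported.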

In a further test the test system is HepG2. The test is described as follows: Cytotoxicity against human HepG2 cells.

As a reminder, the IC50 is the concentration at which inhibition is half-maximal.

A value given as a limit tells only on which side of the number the result lay.

`COc1ccc2c(c1OC)-c1ccc3cc4c(cc3c1N(C)C2)OCO4`: the IC50 in the test with HL-60 and in the test on HCT-116 was over 10 µM in each case.

Take `COc1c(O)ccc2c[n+](C)c3c4cc5c(cc4ccc3c12)OCO5`: the half-maximal inhibitory concentration (IC50) with HL-60 and in the test on HCT-116 was over 10 µM throughout.

For `COc1cc2c(cnc3c4cc5c(cc4ccc23)OCO5)cc1O`, the IC50 with HL-60 and with HCT-116 was over 10 µM in each case.

For the compound `COc1ccc2cnc3c4cc5c(cc4ccc3c2c1OC)OCO5`, the IC50 in the test on HL-60 and in the test on HCT-116 was over 10 µM throughout.

In the case of `COc1cc2cnc3c4cc5c(cc4ccc3c2cc1OC)OCO5`, the IC50 in the test with HL-60 and in the test on HCT-116 was over 10 µM in each case.

On to `COc1ccc2c(cnc3c4cc5c(cc4ccc23)OCO5)c1O`, for which the half-inhibitory concentration (IC50) in the test with HL-60 and in the test with HCT-116 was over 10 µM each time.

`COc1ccc2c(c[n+](C)c3c4cc5c(cc4ccc23)OCO5)c1O`: the figures for the concentration for half-maximal inhibition (IC50) in the test with HL-60 and in the test on HCT-116 were 0.79 µM and 1.31 µM, respectively.

As to `COc1cc2c[n+](C)c3c4cc5c(cc4ccc3c2cc1OC)OCO5` [NITIDINE CHLORIDE], the IC50 came to 3.41 µM in the test with HL-60, 3.52 µM with HepG2 and 4.42 µM with HCT-116.

Consider `COc1ccc2c(cnc3c4cc5c(cc4ccc23)OCO5)c1OC`, for which the IC50 in the test with HL-60 and in the test on HCT-116 was over 10 µM each time.

For the compound `COc1cc2cnc3c4cc5c(cc4ccc3c2cc1O)OCO5`, the IC50 with HL-60 and in the test with HCT-116 was over 10 µM in each case.

Turning to `COc1ccc2c(c1O)CN(C)c1c-2ccc2cc3c(cc12)OCO3`, the IC50 stood at 4.96 µM with HL-60 and 3.22 µM in the test with HCT-116.

`COc1cc2c(cc1O)-c1ccc3cc4c(cc3c1N(C)C2)OCO4`: the IC50 with HL-60 was over 10 µM; in the test on HCT-116, 7.28 µM.

As for `COc1ccc2c(c1OC)CN(C)c1c-2ccc2cc3c(cc12)OCO3` [DIHYDROCHELERYTHRINE], the IC50 in the test with HL-60 and in the test with HCT-116 was over 10 µM in each case.

In the case of `COc1cc2c(cc1OC)-c1ccc3cc4c(cc3c1N(C)C2)OCO4`, the IC50 in the test with HL-60 was found to be 4.51 µM; in the test on HCT-116 it was 6.61 µM.

Turning to `COc1cc2c[n+](C)c3c4cc5c(cc4ccc3c2cc1O)OCO5`, the IC50 in the test with HL-60 worked out at 3.28 µM; in the test on HCT-116, 3.35 µM.

For `COc1ccc2c[n+](C)c3c4cc5c(cc4ccc3c2c1OC)OCO5`, the IC50 in the test with HL-60 came out at 7.82 µM; with HCT-116, 3.23 µM.

As for `COc1cc2c(cc1O)c[n+](C)c1c3cc4c(cc3ccc21)OCO4`, the IC50 in the test with HL-60 and in the test on HCT-116 was over 10 µM each time.

Consider `COc1ccc2c(c[n+](C)c3c4cc5c(cc4ccc23)OCO5)c1OC` [CHELERYTHRINE CHLORIDE], for which the IC50 turned out to be 2.99 µM in the test on HL-60 and 2.13 µM in the test with HCT-116.

`COc1c(O)ccc2c1-c1ccc3cc4c(cc3c1N(C)C2)OCO4`: the IC50 with HL-60 and in the test with HCT-116 was over 10 µM in each case.

For `COc1c(O)ccc2cnc3c4cc5c(cc4ccc3c12)OCO5`, the concentration for half-maximal inhibition (IC50) with HL-60 and in the test on HCT-116 was over 10 µM each time.
